In brackets after ≈: the same amount, converted by molar mass. Activity calls are given as the source filed them. The rule behind the calls is not given here.
Key:
[1] = Metabolic stability of the compound in rhesus monkey microsomes assessed as half life at 1 uM by LC-MS analysis; type: ADME, Macaca mulatta, Microsome
[2] = Metabolic stability of the compound in human liver microsomes assessed as half life at 1 uM by LC-MS analysis; type: ADME, Microsome
Summary of the method: (§1)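 Compound at 1 μM final (from 10 or 20 mM DMSO stocks) was incubated with 0.5 mg/mL pooled human or mouse liver microsomes. The mix held 1.3 mM NADP and 3.3 mM MgCl₂ in 0.1 M PBS pH 7.4, and the reaction was started with 1 U/mL G6PD. Incubation was at 37 °C with shaking, and samples were quenched with cold acetonitrile at 0, 10, 20, 30 and 60 min.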

[3] = Metabolic stability of the compound in mouse liver microsomes assessed as half life at 1 uM by LC-MS analysis; type: ADME, Microsome; summary of the method: as §1
Plasmodium falciparum [4] = test: Antimalarial activity against sporozoites stage of Plasmodium falciparum D6 after 3 days by microdilution technique; type: functional, organism-based; settings: D6, 72 h, in the assay text read “blood stage” for “sporozoites stage”
Summary of the method: (§2)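 P. falciparum clones were tested in vitro using a modified semiautomated microdilution technique.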

Plasmodium falciparum [5] = test: Antimalarial activity against […] of Plasmodium falciparum TM91C235 after for 3 days by microdilution technique; type: functional, organism-based; settings: TM91C235, 72 h; summary of the method: as §2
Plasmodium falciparum [6] = test: Antimalarial activity against […] of Plasmodium falciparum W2 after for 3 days by microdilution technique; type: functional, organism-based; settings: W2, 72 h; summary of the method: as §2
Plasmodium berghei [7] = test: Antimalarial activity against Plasmodium berghei in exoerythrocytic mouse model assessed as causal prophylaxis at 160 mg/kg/day, po administered one day before infection, on day of infection and one day post infection; type: functional, organism-based
Summary of the method: (§3)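 P. berghei sporozoite exoerythrocytic mouse model. Compound was ground and suspended in hydroxyethylcellulose plus Tween 80, then given po at several dose levels once daily: the day before, 4 h before, and the day after sporozoite inoculation. Mice alive on day 31 with no parasites in any blood film were scored as protected.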

Plasmodium berghei [8] = test: Antimalarial activity against Plasmodium berghei in exoerythrocytic mouse model assessed as causal prophylaxis at 320 mg/kg/day, po administered one day before infection, on day of infection and one day post infection; type: functional, organism-based; summary of the method: as §3
Mus musculus [9] = test: Toxicity in exoerythrocytic mouse model assessed as reduction in body weight at 160 mg/kg/day, po administered one day before infection, on day of infection and one day post infection measured on day 31; type: organism-based; design: route oral; settings: in vivo
Mus musculus [10] = test: Toxicity against exoerythrocytic mouse model assessed as reduction in body weight at 320 mg/kg/day, po administered one day before infection, on day of infection and one day post infection measured up to 31 days; type: organism-based; design: route oral; settings: in vivo, 744 h

SMILES | half-life at 1 µM [1] [min] | half-life at 1 µM [2] [min] | half-life at 1 µM [3] [min] | IC50 (Plasmodium falciparum [4]) [mg/L] | IC50 (Plasmodium falciparum [5]) [mg/L] | IC50 (Plasmodium falciparum [6]) [mg/L] | Activity (Plasmodium berghei [7]) | Activity (Plasmodium berghei [8]) | Activity (Mus musculus [9]) | Activity (Mus musculus [10])
CC(C)n1ccnc1/N=C(\N)Nc1ccc(Cl)c(Cl)c1 | > 60 | > 60 | 27.7 | 2.8 (≈ 8.97 µM) | 2.4 (≈ 7.69 µM) | 0.7 (≈ 2.24 µM) | Active | Active | – | –
N/C(=N\c1nccn1Cc1ccccc1)Nc1ccc(Cl)c(Cl)c1 | – | > 60 | 37 | > 2 | > 2 | > 2 | inactive | inactive | – | –
CC(C)(C)n1ccnc1/N=C(\N)Nc1ccc(Cl)c(Cl)c1 | 45 | > 60 | 48 | 1.6 (≈ 4.9 µM) | 1.2 (≈ 3.68 µM) | 0.4 (≈ 1.23 µM) | inactive | inactive | – | –
CC(C)N/C(=N\C1=NCCN1C(C)C)Nc1ccc(Cl)c(Cl)c1 | – | 50.7 | 13.6 | 0.5 (≈ 1.4 µM) | 0.7 (≈ 1.96 µM) | 0.4 (≈ 1.12 µM) | inactive | – | Toxic | Toxic
CC(C)C(=O)N/C(=N/c1nccn1C(C)C)Nc1ccc(Cl)c(Cl)c1 | – | > 60 | > 60 | 2.5 (≈ 6.54 µM) | 2.2 (≈ 5.75 µM) | 1 (≈ 2.62 µM) | – | – | – | –
CC(C)N/C(=N\c1nccn1C(C)(C)C)Nc1ccc(Cl)c(Cl)c1 | – | 48 | 9 | 1.4 (≈ 3.8 µM) | 0.9 (≈ 2.44 µM) | 0.4 (≈ 1.09 µM) | – | – | Toxic | Toxic
N/C(=N\c1ncc[nH]1)Nc1ccc(Cl)c(Cl)c1 | – | 42.5 | 23.6 | 0.5 (≈ 1.85 µM) | 2.5 (≈ 9.26 µM) | 1.4 (≈ 5.18 µM) | inactive | inactive | – | –
CC(C)N1CCN=C1/N=C(/Nc1ccc(Cl)c(Cl)c1)NC12CC3CC(CC(C3)C1)C2 | – | > 60 | > 60 | 0.3 (≈ 0.669 µM) | 0.2 (≈ 0.446 µM) | 0.2 (≈ 0.446 µM) | – | – | – | –
CC(C)n1ccnc1/N=C(/Nc1ccc(Cl)c(Cl)c1)N1CCCCC1 | 7.8 | 27 | 19.7 | 0.5 (≈ 1.31 µM) | 0.3 (≈ 0.789 µM) | 0.3 (≈ 0.789 µM) | inactive | inactive | – | –
CC(C)N1CCN=C1/N=C(\N)Nc1ccc(Cl)c(Cl)c1 | 36.3 | > 60 | > 60 | 1.4 (≈ 4.46 µM) | 1.2 (≈ 3.82 µM) | 0.7 (≈ 2.23 µM) | – | – | – | –
CC(C)N/C(=N\c1ncc[nH]1)Nc1ccc(Cl)c(Cl)c1 | – | > 60 | 37.6 | > 5 | > 5 | 0.6 (≈ 1.92 µM) | – | – | Toxic | Toxic
CC(C)n1ccnc1/N=C(/Nc1ccc(Cl)c(Cl)c1)NC(C)(C)C | – | 40.4 | 18.2 | 1.1 (≈ 2.99 µM) | – | 1 (≈ 2.72 µM) | inactive | inactive | – | –
CC(C)n1ccnc1/N=C(/NC(=O)OC(C)(C)C)Nc1ccc(Cl)c(Cl)c1 | – | > 60 | > 60 | > 5 | > 5 | > 5 | – | – | – | –
CC(C)N/C(=N\c1nccn1CC(C)(C)C)Nc1ccc(Cl)c(Cl)c1 | – | 20.3 | – | 1.1 (≈ 2.88 µM) | – | 1.5 (≈ 3.92 µM) | inactive | inactive | – | –
CCC(CC)C(=O)N/C(=N/c1nccn1C(C)(C)C)Nc1ccc(Cl)c(Cl)c1 | – | 26 | 12.5 | > 5 | > 5 | > 5 | inactive | – | – | –
CCC(CC)C(=O)N/C(=N/c1nccn1C(C)C)Nc1ccc(Cl)c(Cl)c1 | – | > 60 | > 60 | 1 (≈ 2.44 µM) | 2.9 (≈ 7.07 µM) | 0.3 (≈ 0.731 µM) | inactive | inactive | – | –
CC(C)n1ccnc1/N=C(/NC(=O)Cc1ccccc1)Nc1ccc(Cl)c(Cl)c1 | – | > 60 | 50.8 | > 5 | > 5 | > 5 | inactive | inactive | – | –
CC(C)N1CCN=C1/N=C(/Nc1ccc(Cl)c(Cl)c1)N1CCCCC1 | – | > 60 | 21.5 | 0.4 (≈ 1.05 µM) | 0.3 (≈ 0.785 µM) | 0.2 (≈ 0.523 µM) | – | – | Toxic | Toxic
CC(C)(C)C(=O)N/C(=N/c1nccn1C(C)(C)C)Nc1ccc(Cl)c(Cl)c1 | – | > 60 | > 60 | > 5 | > 5 | > 5 | – | – | – | –
CC(C)n1ccnc1/N=C(\NCC(C)(C)C)Nc1ccc(Cl)c(Cl)c1 | – | 32.9 | 10.8 | 1.4 (≈ 3.66 µM) | – | 0.9 (≈ 2.35 µM) | inactive | inactive | – | –
CC(C)C(=O)N/C(=N/c1nccn1Cc1ccccc1)Nc1ccc(Cl)c(Cl)c1 | – | 19.7 | 11 | > 2 | > 2 | > 2 | inactive | inactive | – | –
CC(C)N/C(=N\c1nccn1Cc1ccccc1)Nc1ccc(Cl)c(Cl)c1 | – | 16 | 18 | 1.3 (≈ 3.23 µM) | 2.5 (≈ 6.21 µM) | 1.6 (≈ 3.98 µM) | inactive | inactive | – | –
CC(C)(C)Cn1ccnc1/N=C(/Nc1ccc(Cl)c(Cl)c1)NC(C)(C)C | – | 12.1 | 11.7 | 0.8 (≈ 2.02 µM) | – | 0.8 (≈ 2.02 µM) | inactive | inactive | – | –
CC(C)n1ccnc1/N=C(/NC(=O)C(C)(C)C)Nc1ccc(Cl)c(Cl)c1 | – | > 60 | > 60 | > 5 | > 5 | > 5 | inactive | inactive | – | –
CC(C)N1CCN=C1/N=C(/Nc1ccc(Cl)c(Cl)c1)NC(C)(C)C | – | > 60 | 16.6 | 0.4 (≈ 1.08 µM) | – | 0.4 (≈ 1.08 µM) | inactive | – | Toxic | Toxic

Reference: ChEMBL document CHEMBL1828578, “Antimalarial activities of new guanidylimidazole and guanidylimidazoline derivatives” (J Med Chem, 2011)
